Source: PubChem
Rin1 Abl inh = inhibitors of human Rin1-Abl protein interaction | inhibition, % at 7.35 µM | P00519+Q13671 | TR-FRET Rin1/Abl binding, biochemical | hit rate 0.4% among 360,000 | AID 588664; in the data active means inhibition above about 5%, passing the limit was not always enough
Xi reactivation = reactivates the inactive X chromosome in mouse fibroblasts; activation, % at 7.58 µM; hit rate 0.055% among 360,000; XiGFP mouse fibroblasts, % GFP-positive cells imaging, 3 d; cells co-treated with 5-aza-dC sensitizer; scaled so ellipticine positive control = 100%;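 active means mean normalized replicate activation at least 10% and every replicate at or above 10%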;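 further: 0% = median of on-plate neutral control wells and 100% = ellipticine 6 µM median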
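System: SV40-immortalized XiGFP fibroblast cells, line 68-5-11 / Incubation: 3-day compound exposure, then 15 min fixation at room temperature / Compound: single concentration per compound, delivered by pin transfer / Buffer or medium: DMEM plus 5-aza-dC sensitizer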
NadD block = blocks S. aureus nicotinate mononucleotide adenylyltransferase. purified NadD enzyme, colorimetric absorbance read-out. inhibition, % at 20 µM. hit rate 0.78% among 360,000; in the data active means inhibition above about 26%
Rpn11 inh = inhibitors of human proteasome Rpn11; human 26S proteasome, Ub4-pepOG fluorescence polarization; 20S core pre-blocked with epoxomicin; inhibition, % at 20 µM; hit rate 0.59% among 360,000; AID 588493;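 active means inhibition at 20 µM, scaled to each plate's controls, above about 33%, limit read from the data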
ABHD5-PLIN5 inh = blocks binding of human ABHD5 to perilipin-5 | Q00G26+Q8WTS1 | Split G. princeps luciferase complementation, luminescence, 4 h | inhibition, % at 4 µM | hit rate 0.78% among 360,000;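 active means inhibition above the mean inhibition across every tested compound plus 3 SD, cut at about 22% in these data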;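 further: 0% = DMSO only wells and the 100% control is not disclosed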
* marks the source's active call; other numbers are inactive results; · = no result given. Sampled rows, rich in hits. Any-hit rate of the full collection: about 1.9%.

SMILES	Rin1 Abl inh	Xi reactivation	NadD block	Rpn11 inh	ABHD5-PLIN5 inh
C[C@@H]1CN([C@H](C)CO)C(=O)c2cc(NC(=O)Cn3cnnn3)ccc2O[C@H]1CN(C)C(=O)Nc1ccccc1	·	1	·	·	·
C[C@H](CO)N1C[C@H](C)[C@H](CN(C)Cc2ccc(C(F)(F)F)cc2)OCCCC[C@H](C)Oc2ccc(NC(=O)C3CCCCC3)cc2C1=O	·	0	·	·	·
COc1ccccc1-[n+]1c(C)cc(/C=C2\Sc3ccccc3N2C)cc1C	-56	101*	-8	·	13
C[C@@H]1CCCCO[C@H](CN(C)CC2CCCCC2)[C@@H](C)CN([C@H](C)CO)C(=O)c2cc(NC(=O)Nc3ccc4c(c3)OCO4)ccc2O1	·	0	·	·	·
CCC(OC(=O)c1ccc(S(C)(=O)=O)c([N+](=O)[O-])c1)C(=O)NC1C2CC3CC(C2)CC1C3 (stereo not drawn)	2	0	-2	2	7
Oc1c(Cl)cc(CN2CCCCC2)c2cccnc12	12*	·	0	-25	3
N#Cc1cccc(C=C(C(=O)c2ccccc2)c2ccccc2)c1	·	0	5	·	22*
Oc1ccc2ccccc2c1CNc1cnc2ccccc2c1	-2	·	9	4	22*
CN(Cc1cnccn1)C(=O)C1CCC(=O)N(CCc2ccc(Cl)cc2)C1 (stereo not drawn)	3	0	-6	-6	0
C#CCOCCOCCOCCNc1nc(N2CCN(C(=O)CCCCCCCCCCNC(=O)[C@H]([C@@H](C)CC)n3cc(CCCCCN)nn3)CC2)nc(N2CCN(C(=O)CCCCCCCCCCNC(=O)[C@@H]([C@H](C)O)n3cc(C)nn3)CC2)n1	2	·	33*	45*	41*
N#Cc1c(NCCN)nc(NCc2ccccc2)c2c1CCN(Cc1ccccc1)C2	0	·	30*	4	-19
COc1ccc(NC(=O)N2CCCCN3[C@H](CO)[C@H](c4ccc(C#Cc5ccccn5)cc4)[C@H]3C2)cc1	·	0	·	·	·
Cc1cc(C)cc(OCC(=O)Nc2ccc(N3CCCC3)cc2)c1	-5	·	57*	34	4
Cc1ccc(NC(=O)C2CCN(S(=O)(=O)c3cc([N+](=O)[O-])ccc3Cl)CC2)nc1	-5	0	3	5	-8
O=C1c2ccccc2C(=O)C1c1ccc(Cl)cc1	-4	1	-9	1	9
CN(C)c1ccc(/C=C(/NC(=O)c2ccccc2)C(=O)N/N=C/c2ccc([N+](=O)[O-])c(O)c2)cc1	-3	·	41*	11	4
COc1ccc(-c2ccc([C@H]3[C@@H](CO)N4C(=O)CNC[C@@H]34)cc2)cc1	·	1	·	·	·
COc1ccc(-c2nc3cc(C)c(Br)c(C)n3c2Cc2ccccc2C(F)(F)F)cc1OC	·	0	17	·	-2
O=C(O)C[C@H]1C[C@H]2c3cc(NC(=O)c4ccc5c(c4)OCO5)ccc3O[C@H]2[C@H](CO)O1	·	1	·	·	·
CN1C(=O)c2cc(NC(=O)Nc3ccc(Cl)cc3)ccc2OC[C@@H]2O[C@H](CC(=O)O)CC[C@@H]21	·	0	·	·	·
CCN(CC)CCSc1nc(O)c(C(C)C)c(=O)[nH]1	0	·	-8	-4	1
COc1ccc(C(=O)c2sc3nc(C)cc(-c4cccs4)c3c2N)cc1OC	0	25*	4	·	2
CCNC(=O)C[C@H]1CC[C@H]2[C@@H](COc3ccc(NC(=O)Nc4cccc(C#N)c4)cc3C(=O)N2C)O1	·	0	·	·	·
CC(=O)c1sc(N/N=C2\CC3CCC2(C)C3(C)C)nc1C (stereo not drawn)	6	0	2	9	-3
Cc1ccc(-c2ccc(C(=O)NCc3ccc(Cl)cc3)o2)c2ccccc12	0	0	27*	11	22*
SMILES	Rin1 Abl inh	Xi reactivation	NadD block	Rpn11 inh	ABHD5-PLIN5 inh
O=C(O)CC(C(=O)O)N1C(=O)/C(=C/c2ccc(-c3nc4ccccc4s3)o2)SC1=S (stereo not drawn)	3	·	23	71*	-15
CC[n+]1c(/C=C/N(C)c2ccccc2)n(-c2ccccc2)c2ccc(-c3nc4ccccc4s3)cc21	-13	·	32*	-2	36*
O=[N+]([O-])/C=C/c1c(OCc2ccccc2)ccc2ccccc12	3	·	3	0	84*
C[C@H]1C/C=C\C[C@H](c2ccc3c(c2)OCO3)NC(=O)[C@H](c2ccccc2)CC(=O)N1	·	0	·	·	·
CCOC(=O)/C(=C/C=C1\Sc2cc(C)c(C)cc2N1CC)C(C)=O	-7	17*	1	·	-4
CN(C)CCN(Cc1ccc(Cl)cc1)c1ccccn1	0	15*	-8	-18	2
COc1cccc(C#Cc2ccc3c(c2)[C@@H]2[C@@H](CCN2S(=O)(=O)c2ccc(C)cc2)[C@H](CO)N3)c1	·	0	·	·	·
Cc1cc(C)c(C#N)c(N2CCN(Cc3ccc4c(c3)OCO4)CC2)n1	-2	·	-12	-4	0
COc1cc2c3nnc(-c4ccc(F)cc4)c-3cn(Cc3ccccc3)c2cc1OC	-9	91*	9	-81	-2
CNC[C@H]1OCCCC[C@@H](C)Oc2ccc(NC(=O)Nc3ccccc3)cc2C(=O)N([C@H](C)CO)C[C@H]1C	·	1	·	·	·
Cc1cc2oc(=O)cc(Cn3ncc(Cl)c(Cl)c3=O)c2cc1Cl	-1	·	27*	6	4
O=C(Nc1ccc(N2CCCC2)cc1)c1ccc(Br)o1	-5	·	44*	5	0
CC(=O)Oc1cc(C(=O)OCC(=O)NC23CC4CC(CC(C4)C2)C3)cc(OC(C)=O)c1OC(C)=O	9.8*	0	1	8	-6
CC=Cc1ccc2n(c1=O)C[C@@H]1[C@@H](CO)[C@H](C(=O)NCCc3cn(C)cn3)N(C(=O)CC)[C@H]21 (mixture of isomers)	·	0	·	·	·
CN(C)c1ccc(C=c2c3ccccc3n3c2c2ccccc2[n+]3C)cc1	0	0	54*	-24	15
Fc1cccc(F)c1/C=C/c1ccc2ccccc2n1	0	0	-7	4	-6
Oc1cc2c(cc1O)[C@H]1c3ccc(O)c(O)c3OC[C@@]1(O)C2	31*	0	12	-19	10
O=[N+]([O-])c1ccc(S(=O)(=O)Nc2ccc(-c3ccc(N4CCCC4)nn3)cc2)cc1	-3	0	21	-12	-2
O=c1cc(N/N=C/c2ccccc2)[nH]c(=O)[nH]1	0	0	1	-1	-17
COc1ccc(NC(=O)c2ccc3c(c2)S(=O)(=O)c2ccccc2C3=O)cc1	-3	0	1	0	-8
